Experimental findings from PubChem BioAssay are described below.

Where “and” joins values, the source holds several entries; their conditions need not be identical. Equal entries are not always repeated. Calls of active or inactive are those of the source.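 The calls were made as follows, unless noted: active = viability at or below 10% of carrier control in both of two separate runs; inconclusive = viability at or below 10% in only one of the two runs; inactive = the rest.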

Assay [1] can be described thus: reducers of endogenous Her2 protein level, primary screen, SKBR3 breast tumor cells, AlphaScreen, ATP viability (AID 461;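 active = Her2 level under about 52% in both replicate screens, with viability over 70% of control, limit read from the data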;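 as to Her2 level: lower value means less Her2 protein in the cells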;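 as to viability: percent of carrier control wells set as 100% viability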). Conditions: 18-24 h, measured here: SKBR3 viability, ATP luminescence, at 10 µM.
Assay [2] concerns the target Receptor tyrosine-protein kinase erbB-2 (Homo sapiens) (UniProt P04626). The assay is described as above. Conditions: 18-24 h, at 10 µM, stronger effect = lower value.
Assay [3] is described as follows: SK-BR-3 cell growth inhibitors, pilot screen, 24 h, human (AID 572).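 Also: compound exposure lasted between 18 and 24 h rather than exactly 24 h; 100% = carrier-treated control wells.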 Conditions: SK-BR-3 viability, CellTiter-Glo luminescence, at 10 µM, stronger effect = lower value.
Assay [4] can be described thus: HUVEC growth inhibition – cell-based, human, primary screen (AID 575;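 active = viability at or below 30% in both replicate assays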;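 also: 100% = median of untreated cell wells with 0.1% DMSO on each plate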). Conditions: HUVEC proliferation, CellTiter-Glo luminescence, 72 h; at 10 µM; stronger effect = lower value. The method in brief:
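System: primary human umbilical vein endothelial cells; Quantity: 1250 endothelial cells in each well; Buffer or medium: supplemented EBM, 2% fetal bovine serum; Doses: one dose, 10 µM final, 0.1% DMSO; Incubation: 72 h compound incubation; Technique: ATP-based CellTiter-Glo luminescent read; Evaluation: percent of median DMSO-control luminescence; Controls: vehicle and MePR control wells.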
For orientation: In ATP-based viability assays light output follows the ATP content of the culture.

Assay [5] is described as follows: growth inhibitors of H69AR lung tumor, primary screen, human, duplicate replicates (AID 580;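 active = viability at or under a set limit in both replicates, limit being median viability minus 3 SD, cut at about 48% in these data, passing the limit was not always enough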;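 also: 100% = mean luminescence of untreated wells and 0% = no signal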). The settings on record: H69AR lung tumor cells viability, ATP luminescence, 72 h; at 10 µM; stronger effect = lower value.
The nature of assay [6]: reversal of MRP1-mediated doxorubicin resistance, pilot screen, H69AR cells, doxorubicin co-treatment (AID 601;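 active = viability loss from added drug above about 55%, and viability with drug at most 40%, in both replicates, limit read from the data, passing the limit was not always enough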). The settings on record: CellTiter-Glo, 72 h, at 10 µM; for differential viability (reversal): stronger effect = higher value.
The nature of assay [7]: 384-well plate pilot, post-Golgi transport modulator project, inhibition of yeast transport mutant growth (AID 636; in the data active = inhibition above about 31%). Conditions: absorbance 615 nm, about 18 h, stronger effect = higher value.
A short description of assay [8]: growth suppression of yeast trafficking mutant, preliminary HTS, modulators of trafficking downstream of Golgi apparatus project, 1536-format plate, OD 615 nm (AID 637; in the data active = inhibition above about 30%). The settings on record: yeast transport mutant growth, absorbance 615 nm, 18 h; stronger effect = higher value.
Where [9] appears, read: H69AR cells + 2 uM doxorubicin, measured here: viability with 2 uM doxorubicin, stronger effect = lower value.
The mark [10] stands for this setting: H69AR cells, compound alone cytotoxicity.

Receptor tyrosine-protein kinase erbB-2 (Homo sapiens), sequence (P04626 whole entry, looked up): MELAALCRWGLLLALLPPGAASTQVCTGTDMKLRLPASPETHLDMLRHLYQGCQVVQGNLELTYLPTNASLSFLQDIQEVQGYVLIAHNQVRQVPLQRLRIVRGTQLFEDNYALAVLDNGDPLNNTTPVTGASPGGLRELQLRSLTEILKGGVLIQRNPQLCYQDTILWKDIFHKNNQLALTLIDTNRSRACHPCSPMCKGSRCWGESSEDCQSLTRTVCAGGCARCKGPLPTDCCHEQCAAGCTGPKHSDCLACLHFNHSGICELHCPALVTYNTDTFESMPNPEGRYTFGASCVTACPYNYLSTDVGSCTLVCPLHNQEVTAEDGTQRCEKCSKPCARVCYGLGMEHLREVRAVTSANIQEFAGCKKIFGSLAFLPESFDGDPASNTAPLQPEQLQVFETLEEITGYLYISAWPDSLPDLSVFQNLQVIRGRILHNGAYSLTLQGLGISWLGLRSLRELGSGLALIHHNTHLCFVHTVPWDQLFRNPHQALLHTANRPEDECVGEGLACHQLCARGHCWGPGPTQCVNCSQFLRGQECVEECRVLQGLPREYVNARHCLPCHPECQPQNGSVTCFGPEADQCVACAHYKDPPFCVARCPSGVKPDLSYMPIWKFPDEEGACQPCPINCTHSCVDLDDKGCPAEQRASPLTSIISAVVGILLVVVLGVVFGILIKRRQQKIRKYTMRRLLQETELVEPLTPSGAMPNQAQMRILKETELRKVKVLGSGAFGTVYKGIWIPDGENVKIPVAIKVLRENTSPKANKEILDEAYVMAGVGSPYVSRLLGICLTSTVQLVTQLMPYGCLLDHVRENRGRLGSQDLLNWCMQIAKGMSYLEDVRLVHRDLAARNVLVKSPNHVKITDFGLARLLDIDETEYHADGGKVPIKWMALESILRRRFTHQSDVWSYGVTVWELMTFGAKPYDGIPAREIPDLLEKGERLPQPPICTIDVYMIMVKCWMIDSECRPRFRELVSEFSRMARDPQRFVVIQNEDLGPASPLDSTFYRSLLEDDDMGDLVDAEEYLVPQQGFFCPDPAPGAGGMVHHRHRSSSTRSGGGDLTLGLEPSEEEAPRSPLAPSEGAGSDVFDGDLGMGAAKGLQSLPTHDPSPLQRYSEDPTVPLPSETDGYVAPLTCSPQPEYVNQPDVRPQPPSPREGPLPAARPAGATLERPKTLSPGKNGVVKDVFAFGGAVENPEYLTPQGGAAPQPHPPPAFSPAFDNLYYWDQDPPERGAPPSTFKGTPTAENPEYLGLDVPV

As to `C[C@]12CCC(=O)C=C1CC[C@@H]1[C@@H]2[C@@H](O)C[C@@]2(C)[C@H]1CC[C@]2(O)C(=O)COC(=O)CCC(=O)O`, the viability (commonly a read-out of living cells in per cent, often relative to untreated cells) was 95% in assay [1]; 95% (inactive) and 100% (inactive) in assay [3]; 81.3% (inactive) and 75% (inactive) in assay [4]; 111% (inactive) and 103% (inactive) in assay [5]; 101% and 103% in assay [6] (setting [9]); 111% and 103% in assay [6] (setting [10]). For the same compound, the Her2 level in assay [2] was 120% (inactive). The differential viability (reversal) in assay [6] (H69AR cells + 2 uM doxorubicin) was 9.53% (inactive) and -0.58% (inactive). Besides, the values for the inhibition in assay [7] and in assay [8] were -3.38% (inactive) and 6.33% (inactive), respectively.

As for `N#Cc1ccc(CSc2nnc(-c3cnccn3)o2)cc1`, the viability in assay [1] was 106%; in assay [3], 106% (inactive); in assay [4], 93.8% (inactive); in assay [5], 106% (inactive); in assay [6] (setting [9]), 82.5%; in assay [6] (setting [10]), 106%. In assay [2], the Her2 level is 110% (inactive). Besides, the differential viability (reversal) in assay [6] (H69AR cells + 2 uM doxorubicin) is 23.4% (inactive). The inhibition (commonly the drop in the measured response relative to a control, in per cent) was -0.67% (inactive) in assay [7] and -0.97% (inactive) in assay [8].

As for `COc1cc(OC)cc(-c2nc3cc(C)ccc3o2)c1`, the viability in assay [1] is 95.5%; in assay [3], 95.5% (inactive); in assay [4], 62.8% (inactive); in assay [5], 73% (inactive); in assay [6] (setting [9]) it was 75.8%; in assay [6] (setting [10]), 73%. Besides, in assay [2], the Her2 level is 70.5% (inactive). The differential viability (reversal) in assay [6] (H69AR cells + 2 uM doxorubicin) was -2.79% (inactive). Besides, the inhibition in assay [7] is -3.16% (inactive); in assay [8], -4.52% (inactive).

As to `COc1ccc(OC)c(C2/C(=C(\O)c3ccc4c(c3)OCCO4)C(=O)C(=O)N2CCCN(C)C)c1` (stereo not given), the viability is 102% in assay [1]; 102% (inactive) in assay [3]; 111% (inactive) in assay [4]; 101% (inactive) in assay [5]; 91.3% in assay [6] (setting [9]); 101% in assay [6] (setting [10]). Moreover, the Her2 level in assay [2] was 76.5% (inactive). For the same compound, the differential viability (reversal) in assay [6] (H69AR cells + 2 uM doxorubicin) is 9.38% (inactive). In addition, the figures for the inhibition in assay [7] and in assay [8] were -4.05% (inactive) and -3.81% (inactive), respectively.

Regarding `CCn1c(C(=O)N2CCC(C(=O)NCc3ccc4c(c3)OCO4)CC2)cc2sccc21`, the viability in assay [1] is 89%; in assay [3], 89% (inactive); in assay [4] it was 96.7% (inactive); in assay [5], 89.6% (inactive); in assay [6] (setting [9]), 85.3%; in assay [6] (setting [10]), 89.6%. Moreover, the Her2 level in assay [2] is 77.5% (inactive). Also, the differential viability (reversal) in assay [6] (H69AR cells + 2 uM doxorubicin) was 4.37% (inactive). Further, the inhibition is -2.93% (inactive) in assay [7] and 1.64% (inactive) in assay [8].

For the compound `O=c1c2ccccc2nnn1CSc1nnc2sc3ccccc3n12`, the viability in assay [1] was 95%; in assay [3], 95% (inactive); in assay [4] it was 92.8% (inactive); in assay [5], 77.5% (inactive); in assay [6] (setting [9]), 67.7%; in assay [6] (setting [10]) it was 77.5%. Further, the Her2 level in assay [2] is 64% (inactive). The differential viability (reversal) in assay [6] (H69AR cells + 2 uM doxorubicin) is 9.79% (inactive). Also, the inhibition in assay [7] is -9.04% (inactive); in assay [8], -1.43% (inactive).

Turning to `CC1CCCCC1NC(=O)CN1CCN(Cc2ccccc2Cl)C1=O` (stereo not given), the viability in assay [1] is 102%; in assay [3], 102% (inactive); in assay [4] it was 90.9% (inactive); in assay [5], 80.4% (inactive); in assay [6] (setting [9]), 68.5%; in assay [6] (setting [10]), 80.4%. Further, the Her2 level in assay [2] was 97% (inactive). In addition, in assay [6] (H69AR cells + 2 uM doxorubicin), the differential viability (reversal) is 11.9% (inactive). Moreover, the inhibition in assay [7] was -4.68% (inactive); in assay [8], -7.67% (inactive).

For the compound `Cc1cccc(-c2nc(CN3CCCC(C(=O)NC4CCCC4)C3)c(C)o2)c1` (stereo not given), the viability in assay [1] was 86%; in assay [3], 86% (inactive); in assay [4], 72.3% (inactive); in assay [5], 84.2% (inactive); in assay [6] (setting [9]), 95.4%; in assay [6] (setting [10]) it was 84.2%. Besides, the Her2 level in assay [2] is 86.5% (inactive). Also, in assay [6] (H69AR cells + 2 uM doxorubicin), the differential viability (reversal) was -11.2% (inactive). For the same compound, the inhibition in assay [7] was 1.73% (inactive); in assay [8], 2.9% (inactive).

In the case of `Cc1cc(Br)ccc1NC(=O)CNC(=O)CSc1n[nH]c(N)n1`, the viability in assay [1] was 110%; in assay [3], 110% (inactive); in assay [4] it was 99.3% (inactive); in assay [5], 104% (inactive); in assay [6] (setting [9]), 87.3%; in assay [6] (setting [10]), 104%. Further, in assay [2], the Her2 level was 89.5% (inactive). For the same compound, the differential viability (reversal) in assay [6] (H69AR cells + 2 uM doxorubicin) was 16.3% (inactive). Further, the inhibition in assay [7] is -6.22% (inactive); in assay [8], 8.41% (inactive).

Take `Cc1ccc(-c2nc3ccccc3[nH]2)s1`: the viability in assay [1] is 74%; in assay [3], 74% (inactive); in assay [4], 59.8% (inactive); in assay [5] it was 58.8% (inactive); in assay [6] (setting [9]), 54.5%; in assay [6] (setting [10]), 58.8%. Further, the Her2 level in assay [2] was 95.5% (inactive). In assay [6] (H69AR cells + 2 uM doxorubicin), the differential viability (reversal) is 4.25% (inactive). The inhibition in assay [7] is 0.77% (inactive); in assay [8] it was -9% (inactive).

As to `Cc1ccc(-n2ncc(C(=O)N3CCc4ccccc4C3)c2NC(=O)c2ccco2)cc1C`, the viability was 94% in assay [1]; 94% (inactive) in assay [3]; 83.6% (inactive) in assay [4]; 86.1% (inactive) in assay [5]; 89.9% in assay [6] (setting [9]); 86.1% in assay [6] (setting [10]). Besides, the Her2 level in assay [2] is 92% (inactive). Besides, in assay [6] (H69AR cells + 2 uM doxorubicin), the differential viability (reversal) is -3.83% (inactive). For the same compound, the inhibition in assay [7] was -0.13% (inactive); in assay [8] it was -3.44% (inactive).

Consider `Nc1nnc(-c2ccccc2)c(-c2ccccc2)n1`, for which the viability in assay [1] was 96.5%; in assay [3], 96.5% (inactive); in assay [4] it was 86.4% (inactive); in assay [5] it was 99.2% (inactive); in assay [6] (setting [9]), 94%; in assay [6] (setting [10]), 99.2%. Further, the Her2 level in assay [2] is 90% (inactive). In assay [6] (H69AR cells + 2 uM doxorubicin), the differential viability (reversal) is 5.16% (inactive). Besides, the inhibition was -4.53% (inactive) in assay [7] and 7.42% (inactive) in assay [8].

Turning to `O=C(c1c(F)cccc1F)N(Cc1ccccn1)C1CCCC1`, the viability in assay [1] is 78%; in assay [3], 78% (inactive); in assay [4], 106% (inactive); in assay [5] it was 93.6% (inactive); in assay [6] (setting [9]) it was 88.9%; in assay [6] (setting [10]) it was 93.6%. Also, the Her2 level in assay [2] was 108% (inactive). Further, in assay [6] (H69AR cells + 2 uM doxorubicin), the differential viability (reversal) is 4.68% (inactive). For the same compound, the inhibition was 3.6% (inactive) in assay [7] and 26.3% (inactive) in assay [8].

Consider `Cc1nc2cc(Cl)ccc2n1CCO`, for which the viability in assay [1] is 101%; in assay [3], 101% (inactive); in assay [4] it was 102% (inactive); in assay [5], 92% (inactive); in assay [6] (setting [9]), 84.4%; in assay [6] (setting [10]) it was 92%. Also, the Her2 level in assay [2] is 95.5% (inactive). In addition, in assay [6] (H69AR cells + 2 uM doxorubicin), the differential viability (reversal) is 7.68% (inactive). For the same compound, the values for the inhibition in assay [7] and in assay [8] were -9.86% (inactive) and 0.32% (inactive), respectively.

Consider `Cc1cc(Nc2ccccc2)n(CCC#N)n1`, for which the viability in assay [1] is 83.5%; in assay [3], 83.5% (inactive); in assay [4], 105% (inactive); in assay [5], 102% (inactive); in assay [6] (setting [9]), 92.9%; in assay [6] (setting [10]), 102%. In addition, the Her2 level in assay [2] was 84.5% (inactive). Besides, the differential viability (reversal) in assay [6] (H69AR cells + 2 uM doxorubicin) is 9.18% (inactive). Moreover, the values for the inhibition in assay [7] and in assay [8] were -5.73% (inactive) and 7.7% (inactive), respectively.
